According to ChEMBL document CHEMBL4665664, “Discovery of Orally Active Hydroxyethylamine Based SPPL2a Inhibitors” (ACS Med Chem Lett, 2019):
The source made the active and inactive calls. The rule behind the calls is not given here.

Key:
[1] = biological target: T1, Signal peptide peptidase-like 2B (Homo sapiens, UniProt Q8TCT7); assay: Inhibition of SPPL2b in human U2OS cells cotransfected with EGFP-labeled TNFalpha (1 to 76 residues)-NTF incubated for 24 hrs by Hoechst staining based Cellomics ArrayScan analysis; format: cell-based
T1 sequence (Q8TCT7 whole entry): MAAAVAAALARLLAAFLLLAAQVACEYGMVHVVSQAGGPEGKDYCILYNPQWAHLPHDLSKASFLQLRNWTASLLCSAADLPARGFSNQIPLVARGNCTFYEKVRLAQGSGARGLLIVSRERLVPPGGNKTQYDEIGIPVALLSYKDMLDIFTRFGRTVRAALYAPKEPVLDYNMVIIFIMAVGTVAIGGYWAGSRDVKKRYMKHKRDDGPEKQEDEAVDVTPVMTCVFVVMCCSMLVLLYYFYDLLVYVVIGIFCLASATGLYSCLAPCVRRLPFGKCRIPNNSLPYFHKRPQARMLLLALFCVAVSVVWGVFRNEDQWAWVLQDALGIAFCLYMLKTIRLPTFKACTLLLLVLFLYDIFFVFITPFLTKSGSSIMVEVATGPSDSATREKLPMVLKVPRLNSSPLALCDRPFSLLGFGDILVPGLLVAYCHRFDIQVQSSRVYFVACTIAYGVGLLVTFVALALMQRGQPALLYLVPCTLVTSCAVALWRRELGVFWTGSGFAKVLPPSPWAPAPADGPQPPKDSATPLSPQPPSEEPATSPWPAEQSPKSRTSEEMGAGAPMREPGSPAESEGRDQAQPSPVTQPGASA

[2] = biological target: T2, Signal peptide peptidase-like 2A (Mus musculus, UniProt Q9JJF9); assay: Inhibition of mouse SPPL2a cotransfected with EGFP-NLP-fused TNFalpha (1 to 77 residues)-NTF incubated for 24 hrs by Hoechst staining based Cellomics ArrayScan analysis
T2 sequence (Q9JJF9 whole entry): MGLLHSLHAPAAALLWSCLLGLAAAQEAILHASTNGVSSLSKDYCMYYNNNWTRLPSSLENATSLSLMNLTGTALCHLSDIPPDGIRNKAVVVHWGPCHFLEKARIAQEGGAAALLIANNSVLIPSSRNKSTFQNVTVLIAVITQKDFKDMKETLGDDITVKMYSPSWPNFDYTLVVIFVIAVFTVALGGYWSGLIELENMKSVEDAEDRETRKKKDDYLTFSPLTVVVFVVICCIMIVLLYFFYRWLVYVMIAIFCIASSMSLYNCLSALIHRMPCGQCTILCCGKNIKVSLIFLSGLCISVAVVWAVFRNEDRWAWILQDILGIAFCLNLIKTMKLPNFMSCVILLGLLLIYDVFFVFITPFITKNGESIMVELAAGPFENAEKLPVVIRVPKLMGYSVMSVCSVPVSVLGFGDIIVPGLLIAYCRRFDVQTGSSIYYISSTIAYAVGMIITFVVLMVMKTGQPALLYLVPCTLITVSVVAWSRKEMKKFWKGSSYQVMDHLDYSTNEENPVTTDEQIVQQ

[3] = Half life in Balb/c mouse at 5 mg/kg, iv and 20 mg/kg, po by LC/MS/MS analysis; format: ADME, organism-based; conditions: in vivo
How it was run: (§1)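 Balb/c mice dosed 5 mg/kg i.v. and 20 mg/kg p.o. in PEG300/D5W (3:1); plasma concentration profile taken as mean of three animals; PK parameters derived from these profiles.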

[4] = biological target: Gamma-secretase; assay: Inhibition of gamma-secretase (unknown origin) expressed in HEK293 cells cotransfected with Notch1-VP16-GAL4 fusion and Gal4 luciferase reporter plasmid incubated for 24 hrs by luciferase reporter gene assay luminescence assay; format: cell-based, Homo sapiens
[5] = Total plasma concentration in mouse at 10 mg/kg, po measured after 4 hrs by LC/MS/MS analysis; format: ADME, organism-based
How it was run: (§2)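 Single oral dose of 10, 30 or 100 mg/kg in PEG300/D5W (3:1); total plasma and spleen concentrations measured at termination, 4 h post-dose; reported as means ± SEM.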

[6] = biological target: T3, Signal peptide peptidase-like 2A (Mus musculus) (UniProt Q9JJF9); assay: Inhibition of SPPL2a in mouse whole blood assessed as […] in CD74/p8 NTF accumulation at 4 uM incubated for 5 hrs by flow cytometric analysis based assay; format: tissue-based
T3 sequence (whole entry): T2 sequence (Q9JJF9 whole entry)

[7] = Drug uptake in mouse spleen at 10 mg/kg, po measured after 4 hrs by LC/MS/MS analysis; format: ADME, organism-based; conditions: read-out: Drug uptake; how it was run: as §2
[8] = Dose normalized AUC in Balb/c mouse at 20 mg/kg, po by LC/MS/MS analysis; format: ADME, organism-based; conditions: in vivo; how it was run: as §1
[9] = Volume of distribution in Balb/c mouse at 5 mg/kg, iv and 20 mg/kg, po by LC/MS/MS analysis; format: ADME, organism-based; conditions: in vivo; how it was run: as §1
[10] = Oral bioavailability in Balb/c mouse at 20 mg/kg by LC/MS/MS analysis; format: ADME, organism-based; conditions: in vivo; how it was run: as §1
[11] = Total plasma concentration in mouse at 30 mg/kg, po measured after 4 hrs by LC/MS/MS analysis; format: ADME, organism-based; how it was run: as §2
[12] = biological target: T2, Signal peptide peptidase-like 2A; assay: Inhibition of SPPL2a in Balb/c mouse A20 cells assessed as […] in CD74/p8 NTF accumulation incubated for overnight by Western blot analysis; format: cell-based
How it was run: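 Endogenous CD74/p8 NTF processing in mouse B cell line A20 measured by quantitative Western blot; IC50 derived.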

[13] = Drug uptake in mouse spleen at 100 mg/kg, po measured after 4 hrs by LC/MS/MS analysis; format: ADME, organism-based; conditions: read-out: Drug uptake; how it was run: as §2
[14] = Total plasma concentration in mouse at 100 mg/kg, po measured after 4 hrs by LC/MS/MS analysis; format: ADME, organism-based; how it was run: as §2
[15] = Drug uptake in mouse spleen at 30 mg/kg, po measured after 4 hrs by LC/MS/MS analysis; format: ADME, organism-based; conditions: read-out: Drug uptake; how it was run: as §2

IC50 [1]: 270 nM
IC50 [2]: 5 nM
half-life [3]: 5 h
IC50 [4]: 1300 nM
concentration at 4 h [5]: 0.12 µM
inhibition [6]: Active
concentration at 4 h [7]: 6 µM
AUC/dose [8]: 282 nM·h
Vd [9]: 12.3 L/kg
bioavailability [10]: 35%
concentration at 4 h [11]: 0.25 µM
IC50 [12]: 150 nM
concentration at 4 h [13]: 53.3 µM
concentration at 4 h [14]: 1.17 µM
concentration at 4 h [15]: 12.7 µM
SMILES: CC(C)(C)c1ccc(S(=O)(=O)N(C[C@H](O)[C@@H](N)c2ccc(OC(F)(F)F)cc2)C2CCC2)cc1
